Reference: ChEMBL document CHEMBL5705902, “Role of G Protein-Coupled Receptor Kinases 2 and 3 in μ-Opioid Receptor Desensitization and Internalization” (Mol Pharmacol, 2015)
Activity calls are given as the source filed them. The calls are words filed in the database; no cut-off is given here.

How the values were obtained:
[1] = biological target: Mu-type opioid receptor (Rattus norvegicus) (UniProt P33535); assay: Inhibition of MOPr desensitization in wistar rat LC neuron cells assessed as reduction in the Met-Enk induced desensitization incubated for 15 mins before; format: functional, cell-based; conditions: dose 3-30 µM
Method in brief: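 Whole-cell patch clamp of GIRK currents in locus coeruleus slices from male Wistar rats (5–8 weeks). Inhibitor was given at least 15 min before and during the agonist, all drugs by superfusion. Percent desensitization was taken over 10 min of opioid agonist application. Met-Enk n = 5, endomorphin-2 n = 6; ANOVA.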
Target sequence in this assay (P33535 whole entry, the tested form may be a part): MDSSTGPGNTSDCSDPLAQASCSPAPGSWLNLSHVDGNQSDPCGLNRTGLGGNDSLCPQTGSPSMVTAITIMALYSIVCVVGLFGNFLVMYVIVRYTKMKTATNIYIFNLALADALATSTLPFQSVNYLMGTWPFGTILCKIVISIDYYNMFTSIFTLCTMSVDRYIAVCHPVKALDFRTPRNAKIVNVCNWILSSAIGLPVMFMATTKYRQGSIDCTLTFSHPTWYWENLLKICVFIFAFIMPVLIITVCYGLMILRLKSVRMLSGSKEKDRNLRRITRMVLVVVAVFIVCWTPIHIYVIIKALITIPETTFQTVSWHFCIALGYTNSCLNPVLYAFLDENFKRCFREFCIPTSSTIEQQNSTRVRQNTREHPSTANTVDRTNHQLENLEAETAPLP

[2] = biological target: Mu-type opioid receptor (Rattus norvegicus) (UniProt P33535); assay: Inhibition of HA-tagged rat MOPr in HEK293 cells assessed as DAMGO induced MOPr phosphorylation at Ser375 level at 3 uM preincubated for 30 mins by western blot analysis; format: functional, cell-based
Method in brief: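 Serum-starved HEK 293 cells stably expressing HA-rat MOPr were pretreated with inhibitor for 30 min, then DAMGO 10 μM for 5 min. Receptor was enriched on WGA-agarose overnight at 4°C and blotted for pSer375. Densitometry was done in duplicate and normalized to total HA-MOPr; n = 3.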
Target sequence in this assay (P33535 whole entry, the tested form may be a part): as above

[3] = biological target: Mu-type opioid receptor (Rattus norvegicus) (UniProt P33535); assay: Inhibition of HA-tagged rat MOPr stably expressing in HEK293 cells assessed as increase in ERK1/2 phosphorylation level at 30 uM preincubated for 30 mins by westernblot analysis; format: functional, cell-based
Method in brief: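 HEK 293 cells stably expressing HA-tagged rat MOPr were grown to 90% confluence and serum-starved 24 h. Inhibitor was added for 30 min, then DAMGO 10 μM for 5 min. pERK1/2 was measured by Western blot with ECL detection. Densitometry was done in duplicate, normalized to total ERK1/2 and expressed as % of maximal DAMGO response; n = 4.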
Target sequence in this assay (P33535 whole entry, the tested form may be a part): as above

[4] = biological target: Mu-type opioid receptor (Rattus norvegicus) (UniProt P33535); assay: Inhibition of HA-tagged rat MOPr stably expressing in HEK293 cells assessed as increase in DAMGO-induced Elk1 phosphorylation level at 30 uM preincubated for 30 mins by westernblot analysis; format: functional, cell-based
Method in brief: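 HA-MOPr HEK 293 cells were serum-starved 24 h and pretreated with inhibitor (30 μM) for 30 min, then given DAMGO 10 μM for 5 min.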
Target sequence in this assay (P33535 whole entry, the tested form may be a part): as above

[5] = biological target: Serine/threonine-protein kinase N2 (Homo sapiens) (UniProt Q16513); assay: Inhibition of human PRK2 assessed as remaining activity at 1 uM in presence of 32ATP relative to control
Method in brief: (§1)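 Express panel of 52 purified human kinases run in vitro. Kinase activity was measured directly by a radioactive filter-binding assay with ³²ATP, at ATP levels at or below each kinase's calculated Km for ATP. The compound was tested at 1 μM. Each assay was run in duplicate, and activity is given as the mean percentage (with S.D.) of activity without inhibitor.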

[6] = biological target: Ribosomal protein S6 kinase alpha-5 (Homo sapiens) (UniProt O75582); assay: Inhibition of human MSK1 assessed as remaining activity at 1 uM in presence of 32ATP relative to control; method in brief: as §1
[7] = biological target: Rho-associated protein kinase 2 (Homo sapiens) (UniProt O75116); assay: Inhibition of human ROCK 2 assessed as remaining activity at 1 uM in presence of 32ATP relative to control; method in brief: as §1
[8] = biological target: Serine/threonine-protein kinase Chk2 (Homo sapiens) (UniProt O96017); assay: Inhibition of human CHK2 assessed as remaining activity at 1 uM in presence of 32ATP relative to control
Method in brief: (§2)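 Express screen of 52 purified human kinases run as a radioactive filter-binding assay with 32ATP, at 1 μM inhibitor. ATP was at or below each kinase's calculated Km. Activity is given as percent of the activity without inhibitor. Run in duplicate; mean with S.D.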

[9] = biological target: Mitogen-activated protein kinase 1 (Homo sapiens) (UniProt P28482); assay: Inhibition of human ERK2 assessed as remaining activity at 1 uM in presence of 32ATP relative to control; method in brief: as §1
Homo sapiens = species: Homo sapiens; assay: Inhibition of human AMPK assessed as remaining activity at 1 uM in presence of 32ATP relative to control; method in brief: as §2
[10] = biological target: Casein kinase I isoform delta (Homo sapiens) (UniProt P48730); assay: Inhibition of human CK1delta assessed as remaining activity at 1 uM in presence of 32ATP relative to control; method in brief: as §2
[11] = biological target: Dual specificity mitogen-activated protein kinase kinase 1 (Homo sapiens) (UniProt Q02750); assay: Inhibition of human MKK1 assessed as remaining activity at 1 uM in presence of 32ATP relative to control; method in brief: as §1
[12] = biological target: Myosin light chain kinase, smooth muscle (Homo sapiens) (UniProt Q15746); assay: Inhibition of human SmMLCK assessed as remaining activity at 1 uM in presence of 32ATP relative to control; method in brief: as §1
[13] = biological target: Serine/threonine-protein kinase STK11 (Homo sapiens) (UniProt Q15831); assay: Inhibition of human LKB1 assessed as remaining activity at 1 uM in presence of 32ATP relative to control; method in brief: as §1
[14] = biological target: Receptor-interacting serine/threonine-protein kinase 2 (Homo sapiens) (UniProt O43353); assay: Inhibition of human RIPK2 assessed as remaining activity at 1 uM in presence of 32ATP relative to control; method in brief: as §1
[15] = biological target: Tyrosine-protein kinase Lck (Homo sapiens) (UniProt P06239); assay: Inhibition of human Lck assessed as remaining activity at 1 uM in presence of 32ATP relative to control; method in brief: as §1
[16] = biological target: Tyrosine-protein kinase JAK2 (Homo sapiens) (UniProt O60674); assay: Inhibition of human JAK2 assessed as remaining activity at 1 uM in presence of 32ATP relative to control; method in brief: as §1
[17] = biological target: Serine/threonine-protein kinase pim-1 (Homo sapiens) (UniProt P11309); assay: Inhibition of human PIM1 assessed as remaining activity at 1 uM in presence of 32ATP relative to control; method in brief: as §1
[18] = biological target: Dual specificity tyrosine-phosphorylation-regulated kinase 1A (Homo sapiens) (UniProt Q13627); assay: Inhibition of human DYRK1A assessed as remaining activity at 1 uM in presence of 32ATP relative to control; method in brief: as §2
[19] = biological target: cAMP-dependent protein kinase (PKA) (Homo sapiens) (UniProt P22694+P17612+P22612); assay: Inhibition of PKA (unknown origin) at 1 uM in presence of 32ATP relative to control; format: protein assay; method in brief: as §2
[20] = biological target: Serine/threonine-protein kinase N2 (Homo sapiens) (UniProt Q16513); assay: Inhibition of human PRK2 at 1 uM in presence of 32ATP relative to control; method in brief: as §1
[21] = biological target: G protein-coupled receptor kinase 3 (Homo sapiens, UniProt P35626); assay: Inhibition of human GRK3 in the presence of ATP
[22] = biological target: G protein-coupled receptor kinase 5 (Bos taurus) (UniProt P43249); assay: Inhibition of C-terminal truncations tagged bovine GRK5 at 125 uM in the presence of ATP
[23] = biological target: Mu-type opioid receptor (Rattus norvegicus) (UniProt P33535); assay: Inhibition of MOPr desensitization (unknown origin) assessed as drop in maximum morphine response at 30 uM incubated for 15 mins relative to control
Target sequence in this assay (P33535 whole entry, looked up, the tested form may be a part): as the sequence (P33535 whole entry, the tested form may be a part) above

[24] = biological target: Mu-type opioid receptor (Rattus norvegicus) (UniProt P33535); assay: Inhibition of MOPr desensitization (unknown origin) assessed as reduction in the morphine induced desensitization at 3 to 30 uM incubated for 15 mins; conditions: dose 3-30 µM
Target sequence in this assay (P33535 whole entry, looked up, the tested form may be a part): as the sequence (P33535 whole entry, the tested form may be a part) above

Serine/threonine-protein kinase N2 (Homo sapiens), sequence (Q16513 whole entry, looked up): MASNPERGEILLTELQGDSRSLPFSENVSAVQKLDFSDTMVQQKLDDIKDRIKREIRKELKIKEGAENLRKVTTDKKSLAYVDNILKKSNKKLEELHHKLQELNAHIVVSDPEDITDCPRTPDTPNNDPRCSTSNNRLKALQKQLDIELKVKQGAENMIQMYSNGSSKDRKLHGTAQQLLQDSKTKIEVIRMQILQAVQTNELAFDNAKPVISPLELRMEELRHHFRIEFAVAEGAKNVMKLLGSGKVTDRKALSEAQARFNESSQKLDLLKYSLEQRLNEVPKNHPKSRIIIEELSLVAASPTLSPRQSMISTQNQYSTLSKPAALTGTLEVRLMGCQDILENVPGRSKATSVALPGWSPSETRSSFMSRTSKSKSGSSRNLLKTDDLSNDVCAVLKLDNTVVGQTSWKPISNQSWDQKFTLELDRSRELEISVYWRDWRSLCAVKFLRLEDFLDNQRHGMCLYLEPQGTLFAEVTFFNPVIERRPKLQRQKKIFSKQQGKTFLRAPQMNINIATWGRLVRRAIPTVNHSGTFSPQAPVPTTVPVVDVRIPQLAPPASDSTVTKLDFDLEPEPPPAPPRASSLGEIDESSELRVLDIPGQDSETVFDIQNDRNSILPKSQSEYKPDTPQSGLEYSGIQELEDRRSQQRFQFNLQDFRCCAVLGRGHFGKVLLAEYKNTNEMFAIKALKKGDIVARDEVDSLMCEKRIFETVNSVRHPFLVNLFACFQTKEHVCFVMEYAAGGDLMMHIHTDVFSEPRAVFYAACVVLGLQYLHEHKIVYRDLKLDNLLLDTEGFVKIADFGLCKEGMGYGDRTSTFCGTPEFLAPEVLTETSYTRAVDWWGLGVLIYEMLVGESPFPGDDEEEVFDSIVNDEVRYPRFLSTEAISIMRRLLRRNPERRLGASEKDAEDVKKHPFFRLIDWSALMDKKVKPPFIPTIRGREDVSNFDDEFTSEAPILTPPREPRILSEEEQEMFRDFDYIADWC
Serine/threonine-protein kinase STK11 (Homo sapiens), sequence (Q15831 whole entry): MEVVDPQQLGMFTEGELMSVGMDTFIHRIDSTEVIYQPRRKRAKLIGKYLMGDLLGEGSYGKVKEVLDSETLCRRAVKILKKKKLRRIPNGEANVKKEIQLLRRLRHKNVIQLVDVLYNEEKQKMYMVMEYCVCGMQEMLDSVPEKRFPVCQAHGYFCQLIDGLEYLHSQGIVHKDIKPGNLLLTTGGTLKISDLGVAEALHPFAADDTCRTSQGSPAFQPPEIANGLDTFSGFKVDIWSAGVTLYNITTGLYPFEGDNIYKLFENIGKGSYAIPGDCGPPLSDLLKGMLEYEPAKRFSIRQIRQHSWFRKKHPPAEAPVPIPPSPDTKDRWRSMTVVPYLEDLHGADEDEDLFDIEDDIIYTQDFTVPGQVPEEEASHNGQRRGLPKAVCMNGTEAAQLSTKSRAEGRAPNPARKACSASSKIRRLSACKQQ
Receptor-interacting serine/threonine-protein kinase 2 (Homo sapiens), sequence (O43353 whole entry): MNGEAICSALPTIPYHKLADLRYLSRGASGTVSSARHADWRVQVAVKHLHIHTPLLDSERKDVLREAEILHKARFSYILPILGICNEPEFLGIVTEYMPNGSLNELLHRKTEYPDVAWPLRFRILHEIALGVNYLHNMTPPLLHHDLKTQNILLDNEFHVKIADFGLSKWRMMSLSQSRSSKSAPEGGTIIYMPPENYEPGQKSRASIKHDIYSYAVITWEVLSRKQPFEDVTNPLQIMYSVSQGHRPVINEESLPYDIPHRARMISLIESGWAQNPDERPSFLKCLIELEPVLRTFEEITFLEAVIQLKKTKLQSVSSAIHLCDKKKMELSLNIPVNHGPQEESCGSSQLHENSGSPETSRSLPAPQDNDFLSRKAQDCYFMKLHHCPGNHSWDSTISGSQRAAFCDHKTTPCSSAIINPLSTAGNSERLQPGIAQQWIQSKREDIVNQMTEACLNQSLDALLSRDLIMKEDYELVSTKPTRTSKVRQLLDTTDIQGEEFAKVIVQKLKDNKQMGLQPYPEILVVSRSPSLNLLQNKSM
G protein-coupled receptor kinase 3, sequence (P35626 whole entry, the tested form may be a part): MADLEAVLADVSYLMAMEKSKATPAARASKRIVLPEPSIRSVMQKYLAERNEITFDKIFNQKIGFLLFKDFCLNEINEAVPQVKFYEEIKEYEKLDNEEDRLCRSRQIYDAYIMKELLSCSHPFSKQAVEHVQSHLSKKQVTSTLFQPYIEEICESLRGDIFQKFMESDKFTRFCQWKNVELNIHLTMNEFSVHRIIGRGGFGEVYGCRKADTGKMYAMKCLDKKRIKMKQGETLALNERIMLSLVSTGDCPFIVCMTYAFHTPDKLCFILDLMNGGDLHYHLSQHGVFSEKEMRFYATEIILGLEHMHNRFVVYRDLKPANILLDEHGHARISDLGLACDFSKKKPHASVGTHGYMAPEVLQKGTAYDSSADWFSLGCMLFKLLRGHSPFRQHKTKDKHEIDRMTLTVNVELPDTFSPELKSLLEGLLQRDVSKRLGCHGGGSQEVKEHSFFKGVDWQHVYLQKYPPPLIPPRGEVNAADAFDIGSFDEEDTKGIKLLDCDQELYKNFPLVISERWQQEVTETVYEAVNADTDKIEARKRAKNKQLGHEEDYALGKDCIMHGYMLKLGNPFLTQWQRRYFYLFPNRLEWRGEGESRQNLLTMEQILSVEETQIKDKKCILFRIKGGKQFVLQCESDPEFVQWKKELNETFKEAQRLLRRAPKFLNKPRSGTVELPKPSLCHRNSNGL
Dual specificity mitogen-activated protein kinase kinase 1 (Homo sapiens), sequence (Q02750 whole entry): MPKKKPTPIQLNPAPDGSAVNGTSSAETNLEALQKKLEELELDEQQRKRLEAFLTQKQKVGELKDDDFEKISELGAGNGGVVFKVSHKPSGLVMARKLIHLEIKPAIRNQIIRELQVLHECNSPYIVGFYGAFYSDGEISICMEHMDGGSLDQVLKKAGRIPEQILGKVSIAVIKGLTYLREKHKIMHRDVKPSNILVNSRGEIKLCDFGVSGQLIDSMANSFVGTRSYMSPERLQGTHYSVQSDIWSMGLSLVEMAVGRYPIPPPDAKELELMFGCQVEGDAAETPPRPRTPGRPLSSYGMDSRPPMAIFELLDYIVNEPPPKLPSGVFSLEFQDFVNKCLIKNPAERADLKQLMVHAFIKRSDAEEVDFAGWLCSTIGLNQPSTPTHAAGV
Serine/threonine-protein kinase pim-1 (Homo sapiens), sequence (P11309 whole entry, looked up): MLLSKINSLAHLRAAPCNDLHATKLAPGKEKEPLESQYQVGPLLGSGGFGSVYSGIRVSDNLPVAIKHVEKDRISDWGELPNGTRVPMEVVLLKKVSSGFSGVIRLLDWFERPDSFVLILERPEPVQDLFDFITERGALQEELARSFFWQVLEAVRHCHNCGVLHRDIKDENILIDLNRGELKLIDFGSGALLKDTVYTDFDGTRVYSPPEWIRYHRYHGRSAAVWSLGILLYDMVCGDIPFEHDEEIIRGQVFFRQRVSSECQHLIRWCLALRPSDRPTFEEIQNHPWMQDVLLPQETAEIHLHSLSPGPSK
Serine/threonine-protein kinase Chk2 (Homo sapiens), sequence (O96017 whole entry): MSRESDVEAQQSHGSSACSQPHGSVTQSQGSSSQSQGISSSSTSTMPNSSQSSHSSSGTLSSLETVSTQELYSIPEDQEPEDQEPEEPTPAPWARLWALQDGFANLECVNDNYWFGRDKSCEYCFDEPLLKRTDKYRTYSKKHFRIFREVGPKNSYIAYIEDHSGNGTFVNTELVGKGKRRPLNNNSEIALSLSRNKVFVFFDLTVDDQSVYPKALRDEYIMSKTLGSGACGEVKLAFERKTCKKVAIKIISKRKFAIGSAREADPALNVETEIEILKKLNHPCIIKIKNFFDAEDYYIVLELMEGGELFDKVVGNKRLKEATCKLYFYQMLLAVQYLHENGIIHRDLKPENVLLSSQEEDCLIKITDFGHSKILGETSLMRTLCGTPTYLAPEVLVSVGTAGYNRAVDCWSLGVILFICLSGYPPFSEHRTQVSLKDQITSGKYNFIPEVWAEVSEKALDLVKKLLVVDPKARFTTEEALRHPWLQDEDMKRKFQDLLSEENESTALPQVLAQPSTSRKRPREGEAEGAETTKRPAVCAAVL

Cn1c(CNc2cccc(C(=O)NCc3ccccc3C(F)(F)F)c2)nnc1-c1ccncc1
inhibition [1]: Dose-Dependent Effect | inhibition [2]: Active | inhibition [3]: Active | inhibition [4]: inactive | Activity [5]: 7% | Activity [6]: 10% | Activity [7]: 53% | Activity [8]: 79% | Activity [9]: 81% | Activity (Homo sapiens): 82% | Activity [10]: 86% | Activity [11]: 88% | Activity [12]: 89% | Activity [13]: 91% | Activity [14]: 93% | Activity [15]: 94% | Activity [16]: 94% | Activity [17]: 107% | Activity [18]: 112% | inhibition [19]: < 20% | inhibition [20]: 93% | IC50 [21]: 0.29 µM | inhibition [22]: inactive | inhibition [23]: 44% | inhibition [24]: Active
